The source of these data is ChEMBL document CHEMBL1154444, “2,3,5-Substituted tetrahydrofurans: COX-2 inhibitory activities of 5-hydroxymethyl-/carboxyl-2,3-diaryl-tetrahydro-furan-3-ols” (Eur J Med Chem, 2008).

The nature of data set [1]: Selectivity ratio of IC50 for COX1 to IC50 for COX2. The gist of the method:
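Ovine COX-1 and COX-2 inhibitor screening kit. Reaction started with arachidonic acid and quenched with 1 M HCl. PGH2 reduced to PGF2α by SnCl2, then quantified by prostaglandin antiserum immunoassay read at 405 nm. Heat-inactivated enzymes (boiling water, 3 min) served as background. Compounds tested in duplicate. Selectivity taken as IC50(COX-1)/IC50(COX-2).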

Data set [2] has as its system NCI-H522. The data set can be described thus: Anticancer activity against human NCI-H522 cells at 10 uM. The format is functional. In short, it runs like this:
(§1)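 Tested at NIH in the standard 59-human-tumor-cell-line panel, at five concentrations from 10^-4 to 10^-8 M. Read-out is percent growth inhibition of the named cell line at 10^-5 M.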

Data set [3] is described as follows: Partition coefficient, log P of the compound. The data set is classed as physicochemical. Particulars: octanol/water. The gist of the method:
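Calculated rather than measured, as one of several physico-chemical descriptors used in quantitative structure–activity correlation with COX-2 inhibition.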

Data set [4] concerns the target Prostaglandin G/H synthase 2 (Ovis aries) (UniProt P79208).
Data set [5] deals with Prostaglandin G/H synthase 1 (Ovis aries) (UniProt P05979).
Sequence of Prostaglandin G/H synthase 1 (Ovis aries) (P05979 whole entry, looked up): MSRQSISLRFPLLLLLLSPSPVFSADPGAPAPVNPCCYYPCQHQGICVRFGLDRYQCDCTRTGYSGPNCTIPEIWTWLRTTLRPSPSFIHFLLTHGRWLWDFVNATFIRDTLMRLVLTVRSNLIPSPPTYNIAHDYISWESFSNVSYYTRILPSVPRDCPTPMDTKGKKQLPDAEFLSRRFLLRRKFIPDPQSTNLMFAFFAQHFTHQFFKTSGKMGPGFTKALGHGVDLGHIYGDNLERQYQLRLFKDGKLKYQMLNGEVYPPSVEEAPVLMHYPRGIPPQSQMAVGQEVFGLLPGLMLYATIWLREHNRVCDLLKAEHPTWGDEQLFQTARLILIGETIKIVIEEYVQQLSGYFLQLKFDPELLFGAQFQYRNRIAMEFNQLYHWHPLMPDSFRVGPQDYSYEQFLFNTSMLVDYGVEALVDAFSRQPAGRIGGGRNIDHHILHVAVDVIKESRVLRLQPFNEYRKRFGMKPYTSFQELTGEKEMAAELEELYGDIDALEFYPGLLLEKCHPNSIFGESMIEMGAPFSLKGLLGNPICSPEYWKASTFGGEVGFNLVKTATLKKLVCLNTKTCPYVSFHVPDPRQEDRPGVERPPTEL
Data set [6] addresses Prostaglandin G/H synthase 2 (Ovis aries) (UniProt P79208). To be noted: at 1 µM.
Data set [7] shares this target. To be noted: at 10 µM.
In data set [8] the target is Prostaglandin G/H synthase 1 (Ovis aries) (UniProt P05979). Particulars: at 1 µM.
The test system of data set [9] is PC-3. The data set can be described thus: Anticancer activity against human PC3 cells. The format is functional.
Data set [10] relates to PC-3. The data set can be described thus: Anticancer activity against human PC3 cells at 1 uM. The format is functional.
Data set [11] concerns SN12C. The data set can be described thus: Anticancer activity against human SN12C cells at 10 uM. The format is functional. In short, it runs like this: as §1

Sequence of Prostaglandin G/H synthase 2 (Ovis aries) (P79208 whole entry, looked up): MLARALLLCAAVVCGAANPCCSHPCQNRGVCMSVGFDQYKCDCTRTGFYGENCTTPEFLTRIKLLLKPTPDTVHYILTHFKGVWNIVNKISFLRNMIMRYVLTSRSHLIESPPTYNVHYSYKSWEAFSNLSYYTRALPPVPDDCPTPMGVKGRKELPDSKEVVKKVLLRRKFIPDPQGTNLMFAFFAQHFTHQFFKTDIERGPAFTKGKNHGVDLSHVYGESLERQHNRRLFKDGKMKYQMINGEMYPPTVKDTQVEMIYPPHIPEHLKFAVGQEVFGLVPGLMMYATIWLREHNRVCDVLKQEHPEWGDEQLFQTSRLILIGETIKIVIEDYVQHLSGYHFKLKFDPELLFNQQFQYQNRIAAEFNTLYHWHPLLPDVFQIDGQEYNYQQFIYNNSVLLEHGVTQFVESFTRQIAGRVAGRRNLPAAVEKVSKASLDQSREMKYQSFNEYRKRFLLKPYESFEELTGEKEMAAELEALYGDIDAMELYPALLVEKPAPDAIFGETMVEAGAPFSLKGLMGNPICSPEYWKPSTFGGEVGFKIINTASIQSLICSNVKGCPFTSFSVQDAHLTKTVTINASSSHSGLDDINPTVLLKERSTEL

By inhibition is commonly meant the drop in the measured response relative to a control, in per cent. What is called logP is the decadic logarithm of the partition coefficient of the neutral form, usually between octanol and water. The IC50 is the concentration that gives 50% inhibition. As for `O=C(O)[C@H]1C[C@](O)(c2ccccc2Cl)[C@@H](c2ccccc2Cl)O1` (relative stereo), the Ratio IC50 in data set [1] is > 2.8. Further, the inhibition at 10 µM in data set [2] was determined as 72%. For the same compound, in data set [3], the logP came to 3.65. Also, the half-maximal inhibitory concentration (IC50) in data set [4] is 3.5 µM; in [5], > 10 µM. The inhibition is 37% in data set [6], 82% in data set [7] and 34% in data set [8].

One may read the GI50 as the concentration that inhibits growth by half. Higher therefore signals lower sensitivity of the cells. Consider `OC[C@H]1C[C@](O)(c2ccc(Cl)cc2)[C@@H](c2ccc(Cl)cc2)O1`, for which, in data set [1], the Ratio IC50 is < 3.3. Besides, in data set [9], the GI50 is 19.9 µM. Besides, in data set [3], the lipophilicity (logP) worked out at 3.54. For the same compound, the results for the half-maximal inhibitory concentration (IC50) in data set [4] and in data set [5] were 3 µM and < 10 µM, respectively. Further, the inhibition was 43% in [6], 68% in data set [7] and 56% in data set [8].

On to `COc1ccc([C@H]2O[C@@H](CO)C[C@]2(O)c2ccc(OC)cc2)cc1`, for which the Ratio IC50 in [1] was > 10. This compound also yielded a GI50 in [9] of 93.3 µM. Besides, in [3], the lipophilicity (logP) was 2. The IC50 in data set [4] was < 1 µM; in [5], > 10 µM. The inhibition came to 65% in data set [6], 67% in [7] and 22% in data set [8].

For the compound `CS(=O)(=O)c1ccc([C@H]2O[C@@H](CO)C[C@]2(O)c2ccc(S(C)(=O)=O)cc2)cc1`, the Ratio IC50 in data set [1] was < 1.5. In addition, the GI50 in data set [9] came out at 100 µM. The logP in data set [3] turned out to be 0.792. In addition, the IC50 in [4] was 6.5 µM; in data set [5], < 10 µM. Also, the inhibition in data set [6] was 40%; in data set [7], 57%; in data set [8], 55%.

In the case of `CS(=O)(=O)c1ccc(C2=C(c3ccccc3)C(=O)OC2)cc1` [ROFECOXIB], the inhibition at 1 µM in data set [10] came out at 15%.

Take `O=C(O)[C@H]1C[C@](O)(c2ccc(Cl)cc2)[C@@H](c2ccc(Cl)cc2)O1` (relative stereo): the Ratio IC50 in data set [1] was < 2.6. This compound also came in with a logP in [3] of 3.65. Further, the IC50 in [4] was 3.8 µM; in [5], < 10 µM. For the same compound, the inhibition is 30% in data set [6], 94% in [7] and 55% in [8].

Consider `OC[C@H]1C[C@](O)(c2ccccc2)[C@@H](c2ccccc2)O1`, for which the Ratio IC50 in [1] was > 1.96. For the same compound, the lipophilicity (logP) in data set [3] is 2.5. In addition, the results for the IC50 in data set [4] and in [5] were 5.1 µM and > 10 µM, respectively. Besides, the inhibition was 28% in data set [6], 77% in [7] and 2.8% in data set [8].

Turning to `O=C(O)[C@H]1C[C@](O)(c2ccccc2)[C@@H](c2ccccc2)O1` (relative stereo), in [1], the Ratio IC50 is > 10. Also, in data set [3], the logP was determined as 2.61. For the same compound, the concentration for half-maximal inhibition (IC50) in data set [4] is < 1 µM; in data set [5], > 10 µM. Moreover, the inhibition in data set [6] is 68%; in data set [7], 69%; in [8], -1.15%.

Regarding `O=C(O)[C@H]1C[C@](O)(c2ccc(F)cc2)[C@@H](c2ccc(F)cc2)O1` (relative stereo), the Ratio IC50 in data set [1] was > 3.1. Moreover, the inhibition at 10 µM in [11] worked out at 60%. This compound also showed a lipophilicity (logP) in data set [3] of 2.89. Also, the IC50 in data set [4] was 3.2 µM; in [5] it was > 10 µM. The inhibition came to 37% in data set [6], 90% in [7] and 30% in data set [8].

In data set [9], `Cc1ccc(-c2cc(C(F)(F)F)nn2-c2ccc(S(N)(=O)=O)cc2)cc1` [CELECOXIB] came in with a GI50 of 47 µM.

`OC[C@H]1C[C@](O)(c2ccccc2Cl)[C@@H](c2ccccc2Cl)O1` showed a GI50 in data set [9] of 22 µM. Besides, in [3], the lipophilicity (logP) was determined as 3.54. Besides, the half-maximal inhibitory concentration (IC50) in [4] was < 1 µM; in data set [5], < 10 µM. Moreover, the inhibition in data set [6] came to 67%; in data set [7] it was 68%; in data set [8] it was 73%.

`OC[C@H]1C[C@](O)(c2ccc(F)cc2)[C@@H](c2ccc(F)cc2)O1`: in data set [1], the Ratio IC50 is > 10. This compound had a 50% growth inhibitory concentration (GI50) in data set [9] of 95 µM. Further, the logP in data set [3] was determined as 2.78. Moreover, the figures for the half-inhibitory concentration (IC50) in data set [4] and in [5] were < 1 µM and > 10 µM, respectively. Moreover, the results for the inhibition in data set [6], in data set [7] and in data set [8] were 88%, 82% and 22%, respectively.
